# Assay results: the EternaBench riboswitch data
# Tested on: MS2 coat protein
# Experiment: apparent Kd, MS2 coat protein; higher = weaker binding; RNA-MaP array; FMN 200 µM where present
# How it was run: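 Designs were transcribed by stalled E. coli RNA polymerase on Illumina sequencing-chip clusters. They were titrated with SNAP-549-labelled MS2 coat protein from 0.7 or 1.5 nM, doubling to 3 µM, in 100 mM Tris-HCl pH 7.5, 80 mM KCl, 4 mM MgCl2, BSA, DTT, yeast tRNA and Tween-20, without and then with constant ligand. The apparent Kd is the median of filtered per-cluster fits after normalisation of green signal to red-channel RNA signal and control-cluster median Fmax.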
# [1] = designed as: ON switch for flavin mononucleotide, no ligand
# [2] = ligand present: flavin mononucleotide, designed as: ON switch for flavin mononucleotide
# [3] = designed as: OFF switch for flavin mononucleotide, no ligand
# [4] = ligand present: flavin mononucleotide, designed as: OFF switch for flavin mononucleotide
sequence,measurement,setting,value
UUGUUUCGUCAUUAACAUGAGGAUCACCCAUGUAUCGACUCAAAGGAUAUAUAUGCUUGUUUGCAAUAGAAGGUUGAUUGUUGU,apparent Kd,[1],27.9 nM
same,apparent Kd,[2],26.5 nM
UGUGCUGAAGGAUAUGCGUAAGCUCGGUGACGAGCAGAUCUACAUGAGGAUCACCCAUGUAGAAGGUCAGUACU,apparent Kd,[3],16 nM
same,apparent Kd,[4],18.4 nM
UUACAUACAAAGGUACAUGAGGAUCACCCAUGUUUGUUGGGAAGAAGGGUAACAGUACUACAUUUAUAGGAUAUUUCACAAAUA,apparent Kd,[1],95.5 nM
same,apparent Kd,[2],64 nM
GUUACAUGAGGAUCACCCAUGUAUGUGUGGGAGUAAGUGUCUUAGGAUAUCUAUUAUUGAAAUUAAGAGAAGGAAGAUUGUUGU,apparent Kd,[1],113 nM
same,apparent Kd,[2],104 nM
CGGCGCUGUCGAGAGGAUAUGCGGUGAUGGACAUGAGGAUCACCCAUGUUAGCGAUAGCAUCACGGUAGAAGGCUCUACGGCCUG,apparent Kd,[1],112 nM
same,apparent Kd,[2],15.6 nM
GGACGUCACAUGAACAUGAGGAUCACCCAUGUAAAUUCUCAUGAGGAUAUGGUUCCUAAUUGGAACCAGAAGGCAUGGACGUCC,apparent Kd,[1],1450 nM
same,apparent Kd,[2],408 nM
UUGCGGUCAGGAUAUGCAUGGCGGGACUUGCGUCGUGGCGUGGAGAAGGGACAUGAGGAUCACCCAUGUGGAGA,apparent Kd,[3],88.2 nM
same,apparent Kd,[4],65.7 nM
CCAUGACAAAGUCAUGGAUAACGAACAUGAGGAUCACCCAUGUAGGAUAUGCUACUCAAAGAGUAGCAGAAGGACAUGUGUCUU,apparent Kd,[3],32.7 nM
same,apparent Kd,[4],165 nM
AUAUAUGCUAACAUGAGGAUCACCCAUGUGUUAUACUUAAUAUAGGAUAUGUUUAUACUUUUUGGGCAGAAGGAUGGCAUAUAU,apparent Kd,[1],26.1 nM
same,apparent Kd,[2],21.8 nM
CCAGGCUGUGUGAGGAUAUGCUGGUCCUUGGAUCAGCAGAAGGCACAUGAGGAUCACCCAUGUGAAUAGCUUGG,apparent Kd,[3],16.9 nM
same,apparent Kd,[4],30 nM
GUACUACAUGAGGAUCACCCAUGUCAGGAUAUGUGAAUUUCAUCAAAAGAUGAAAUUUGCAGAAGGGACAGUAC,apparent Kd,[3],25.3 nM
same,apparent Kd,[4],33.9 nM
AAACCACAUGAGGAUCACCCAUGUAAAAAUAUGGGAGGAUAUCGGAAUAAAAUAAAGAAACGAGAAGGCCUAAAAA,apparent Kd,[1],153 nM
same,apparent Kd,[2],35.9 nM
ACACAACAUGAGGAUCACCCAUGUUUUCGAUUCACAGGAUAUGGGACAUCCGGAGGGUGACCAGAAGGGUGACUCG,apparent Kd,[1],29.9 nM
same,apparent Kd,[2],18.8 nM
UGGUACUAGGGAGGAUAUGGGAAGAUACAUGAGGAUCACCCAUGUUUAAGAAUGCCGAGAGGCAACUAGAAGGUCCUAGUACCU,apparent Kd,[1],628 nM
same,apparent Kd,[2],38.2 nM
UGGAUGUGGGUUCCACAUGAGGAUCACCCAUGUACCGAUGAGAGAAGGCGCGCUGGUUCCCAGGGCGAGGAUAUCUACAUUCAA,apparent Kd,[3],5.63 nM
same,apparent Kd,[4],14.2 nM
AUAAAACAUGAGGAUCACCCAUGUAGACACGAUGGAGGAUAUACUAGAUCGAAAGAUCUAGUAGAAGGCCGACGUA,apparent Kd,[1],21.3 nM
same,apparent Kd,[2],22.8 nM
GUGUGAAUAAGAGGAUAUAUACAACAUGAGGAUCACCCAUGUACCCGUGUAGUAGAAGGUUUGUUUUUAUAUAAUAUUAUAUUU,apparent Kd,[1],27.4 nM
same,apparent Kd,[2],22.8 nM
UGCAUGUAAGGAUAUGCAUCCGCCGACGUCCCGGCGCCACAGCAGAAGGUACAUGAGGAUCACCCAUGUGUCCC,apparent Kd,[3],21.3 nM
same,apparent Kd,[4],49.2 nM
GGUGCGUGUGUGAGGAUAUGCUGGUCCUUGGAUCAGCAGAAGGCACAUGAGGAUCACCCAUGUGGUGUCGUACC,apparent Kd,[3],490 nM
same,apparent Kd,[4],24.8 nM
GAGCUGUGAGGAUAUACAUGAGGAUCACCCAUGUUAAGGAAGUCGGGAUUAAUUUAGUGUAGAAGGCACUUAUU,apparent Kd,[3],39.9 nM
same,apparent Kd,[4],41.6 nM
GUGCGGUAGGAGAAGGACGGCGGGUUCUUUUCAUACAUGAGGAUCACCCAUGUAGGAUAUCCUACCUCACGCGGCCUACUACAG,apparent Kd,[3],8.61 nM
same,apparent Kd,[4],13.5 nM
CCUAGUGUGCAGAAGGAGAGUUAACUGCCCGUCGAUGGACUGCACAGAGCUCUAGGAUAUGCACAUGAGGAUCACCCAUGUGCU,apparent Kd,[3],6.53 nM
same,apparent Kd,[4],7.76 nM
UUACUCAUGUAAGGAUAUGCAGCCGAAGCGGCUGCAGAAGGUACUAUAAUACAUGAGGAUCACCCAUGUAAAAUAAAUAAAGUU,apparent Kd,[1],20.4 nM
same,apparent Kd,[2],16.3 nM
AAUUUAAUACAUGAGGAUCACCCAUGUAAAUUAAUUAAGAUCAAGGAUAUCAGCUCGAUUAGAGCUGAGAAGGUGAUCACAUGU,apparent Kd,[1],368 nM
same,apparent Kd,[2],99.4 nM
GGUACUCAAAGAGUAUCAAUACGAACAUGAGGAUCACCCAUGUAGGAUAUGCUACUCAAAGAGUAGCAGAAGGACAUGUGCCUA,apparent Kd,[3],16.2 nM
same,apparent Kd,[4],91.3 nM
AGUGUCAUCGAGAAGGCCUUAACAUGAGGAUCACCCAUGUUGUAACAUGGGAGGAUAUCGAUGAUACAGCUACGUUUCGUAGCA,apparent Kd,[1],412 nM
same,apparent Kd,[2],25.5 nM
UGUACUAUAAGGUUAAUUGUAUAUUGAGAAGGCAUUCACAUGAGGAUCACCCAUGUAACAUGGGAUGAGGAUAUCAUUUUGUAC,apparent Kd,[1],232 nM
same,apparent Kd,[2],32.6 nM
AGUACUCCAGAAGGAUAUGCAUCGGUGGAUGUCCUUAGGCGGACGGUCACAUGAGGAUCACCCAUGUAGAAGGUCUGGGAGCCG,apparent Kd,[3],39.8 nM
same,apparent Kd,[4],238 nM
UGUGUGAGACAGGAUAUGCCGGUUGAAUUGCUGGUAGAAGGGUCUACAUGAGGAUCACCCAUGUGGCCGGUUGG,apparent Kd,[3],18.7 nM
same,apparent Kd,[4],25.5 nM
ACUAGAUGAGGAUAUGCAUGUUUUCAUGUUCUUCUAGAUUAACAUGAGGAUCACCCAUGUAGAAGGCGUCUUUA,apparent Kd,[3],19.5 nM
same,apparent Kd,[4],34.8 nM
AGAUGGCGAGGAUAUACAUGAGGAUCACCCAUGUGAGAUAAAUAAGUGAGGAAGAAAAGUAGAAGGCGCUGUCA,apparent Kd,[3],81.3 nM
same,apparent Kd,[4],387 nM
UUUUUAUUUGCAGGAUAUUGUUUUUUAUUACUUCAAGAAGGGCAUUACAUGAGGAUCACCCAUGUCAUCCUAUGGUUAACUAGU,apparent Kd,[3],9.64 nM
same,apparent Kd,[4],11.6 nM
GGAUGACAAAGUCAUCCUAAACGAACAUGAGGAUCACCCAUGUAGGAUAUGCUUCUCAAAGAGAAGCAGAAGGACAUGUGCCUU,apparent Kd,[3],35.1 nM
same,apparent Kd,[4],276 nM
GGACGUCUCAUUAACAUGAGGAUCACCCAUGUCAAAAGACAUGAGGAUAUGGAUCCUAAUUGGAUCCAGAAGGCAUGGACGUCC,apparent Kd,[1],939 nM
same,apparent Kd,[2],59.2 nM
CACGGCGUAUCAGGAUAUGUGGGUGUCUGGACAUGAGGAUCACCCAUGUAAUCAGUAUUAGCCGUGCAGAAGGGAUCCGCUGUA,apparent Kd,[1],35.2 nM
same,apparent Kd,[2],60.3 nM
AGCGUGUUAGGAUAUACACGACGCUGGGUAGCUAGCGGAGGGUAGAAGGGACAUGAGGAUCACCCAUGUUCGGG,apparent Kd,[3],74.1 nM
same,apparent Kd,[4],105 nM
CCCUCACAUGAGGAUCACCCAUGUUAGGAUAUCUACCAGGAGCUAUGAUUAGCCCAACGGAGAAGGAACGUGCA,apparent Kd,[3],17.9 nM
same,apparent Kd,[4],17.4 nM
UUUAUAUUCAGAGGAUAUUAAAGUAGUAUAAUAUAAGAAGGCUGUUUGUUUUGUAAAUUUAUUCUACAUGAGGAUCACCCAUGU,apparent Kd,[1],19.5 nM
same,apparent Kd,[2],15.7 nM
GGCUGGUGACAGCAUCCAUCAAAACAUGAGGAUCACCCAUGUAGAAGGCUGUACGGUUACCGUACAGAGGAUAUACAAUGAUGU,apparent Kd,[3],14 nM
same,apparent Kd,[4],23.9 nM
UCGUGAAGGACAGGAUAUGGACAUGAGGAUCACCCAUGUACAUGGGAAUAUAUACUGAAUUUAUACUAGAAGGGUUACAUAAAU,apparent Kd,[3],27.4 nM
same,apparent Kd,[4],16.7 nM
CCAUCGUGUGUGAGGAUAUGCUGGUCCUUGGAUCAGCAGAAGGCACAUGAGGAUCACCCAUGUGAAUACGGUGG,apparent Kd,[3],18.6 nM
same,apparent Kd,[4],29 nM
UUUUAUUGCAAGGAUAUGCAAAUUAUUAUUAAUGCAGAAGGUGCUACAUGAGGAUCACCCAUGUUUCUGGGUUU,apparent Kd,[3],98.2 nM
same,apparent Kd,[4],308 nM
UGUUGUAUUACAGGAUAUCUAUUAGAUUUAUUUAGAGAAGGGUAUUCACAUGAGGAUCACCCAUGUAUAUACGAGGAAGUUGUG,apparent Kd,[1],57 nM
same,apparent Kd,[2],58.6 nM
UUCGCUGUGGUGUGGCGAGGCUCGUAAGAAGGGUGAUGCACAUGAGGAUCACCCAUGUAAGCCUUACAGGAUAUUGCUAGCCGA,apparent Kd,[1],539 nM
same,apparent Kd,[2],195 nM
GGAUAGGACAGAGGAUAUACGUACUAGAGAUACUAGCAAAAUUUCCUCACAUGAGGAUCACCCAUGUAGAAGGCUGUCCUAUCG,apparent Kd,[3],21.4 nM
same,apparent Kd,[4],563 nM
GAUCCUUCUGUUAGGAUAUGCUUUGGGCUUCCGCAGCAGAAGGAACAUGAGGAUCACCCAUGUCCGAUGCCGUC,apparent Kd,[3],80.5 nM
same,apparent Kd,[4],98 nM
CAUCUAUUUAGAGGAUAUGGUGACGAAAAGCUACCAGAAGGCUAAGUACAUGAGGAUCACCCAUGUGCGUGGGCGCUUAGGGUC,apparent Kd,[3],9.93 nM
same,apparent Kd,[4],47.8 nM
AUAGGUUAAGGAGGAUAUAGAGGGAGAAGUAAACAUGAGGAUCACCCAUGUAUUUAAUUAGUUUACUAGAAGGCUUAUGAUUGU,apparent Kd,[1],39.2 nM
same,apparent Kd,[2],43.7 nM
